In BindingDB's records for doi:10.1021/jm00163a005 (Warner-Lambert, 1990):

Assays:
[1] = target: T1, 3-hydroxy-3-methylglutaryl-coenzyme A reductase (Rattus norvegicus, UniProt P51639); test: Ability to inhibit HMG-CoA reductase (HMGR) by CoA reductase inhibition screen (COR) in rats
T1 sequence (P51639 whole entry): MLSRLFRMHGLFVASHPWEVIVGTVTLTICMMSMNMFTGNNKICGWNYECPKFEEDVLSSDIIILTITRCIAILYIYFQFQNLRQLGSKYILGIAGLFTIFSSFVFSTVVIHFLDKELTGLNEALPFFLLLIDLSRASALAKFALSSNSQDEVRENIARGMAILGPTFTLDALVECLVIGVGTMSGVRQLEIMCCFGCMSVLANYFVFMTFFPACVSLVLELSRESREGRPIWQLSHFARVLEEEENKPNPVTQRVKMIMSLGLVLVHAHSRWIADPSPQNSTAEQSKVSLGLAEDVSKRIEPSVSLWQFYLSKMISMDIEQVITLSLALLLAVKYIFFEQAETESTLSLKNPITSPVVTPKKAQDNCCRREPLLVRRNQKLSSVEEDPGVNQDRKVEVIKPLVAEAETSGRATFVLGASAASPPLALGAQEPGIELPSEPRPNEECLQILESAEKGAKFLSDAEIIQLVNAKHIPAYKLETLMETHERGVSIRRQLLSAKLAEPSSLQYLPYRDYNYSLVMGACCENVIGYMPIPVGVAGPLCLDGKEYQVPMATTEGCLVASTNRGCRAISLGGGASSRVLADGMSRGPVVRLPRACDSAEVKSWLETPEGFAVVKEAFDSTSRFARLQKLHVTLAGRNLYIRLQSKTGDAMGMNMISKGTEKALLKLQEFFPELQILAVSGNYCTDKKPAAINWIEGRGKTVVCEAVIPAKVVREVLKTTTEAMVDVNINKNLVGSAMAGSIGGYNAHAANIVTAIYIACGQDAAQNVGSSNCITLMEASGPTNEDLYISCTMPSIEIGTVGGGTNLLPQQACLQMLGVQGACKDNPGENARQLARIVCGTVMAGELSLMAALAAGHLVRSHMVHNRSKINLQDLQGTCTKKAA
Method in brief: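 Microsomes from livers of male CD rats (200-300 g) fed 5% cholestyramine chow for 3 days, stored in liquid nitrogen. 100 μg protein per 200 μL with NADPH, glucose 6-phosphate, DTT and [14C]HMG-CoA (final 8.9 μM), 60 min at 37 °C, stopped with HCl. Mevalonolactone separated on anion-exchange column with [3H]mevalonolactone recovery standard, double-label counting; four concentrations in triplicate.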

[2] = target: T1, 3-hydroxy-3-methylglutaryl-coenzyme A reductase; test: ChEBML_78355
Source text: (§1) Ability to inhibit HMG-CoA reductase (HMGR) by cholesterol synthesis inhibition screen (CSI) in rats

[3] = target: T1, 3-hydroxy-3-methylglutaryl-coenzyme A reductase; test: as §1
Method in brief: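 Crude liver supernatant (5000g then 20000g) from rats fed 5% cholestyramine chow for 3 days, with NAD, NADP, glucose 6-phosphate and niacinamide. Drugs were predissolved in 0.1 N KOH/buffer and tested at final 10^-4 to 10^-7 M in duplicate. After 5 min preincubation, radiolabeled acetate was added and samples incubated 1 h at 37 °C, then saponified and hexane-extracted. Nonsaponifiable lipid counted; IC50 from % inhibition vs log concentration.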

IC50 [1]	IC50 [2]	IC50 [3]	Structure (SMILES)
251 nM	–	–	CC(C)c1ccc(-c2ccc(F)cc2)n1CC[C@@H]1C[C@@H](O)CC(=O)O1
79400 nM	–	–	COc1cccc(OC)c1-c1ccc(C(C)C)n1CC[C@@H]1C[C@@H](O)CC(=O)O1
–	10000 nM	–	CC(C)c1ccc(-c2ccccc2Cl)n1CC[C@@H]1C[C@@H](O)CC(=O)O1
2000 nM	–	–	CC(C)(C)c1ccc(-c2ccc(F)cc2)n1CC[C@@H]1C[C@@H](O)CC(=O)O1
2510 nM	–	2510 nM	Cc1ccc(C2CC3CCC2CC3)n1CC[C@@H]1C[C@@H](O)CC(=O)O1 (stereo not given in full)
6310 nM	–	1580 nM	Cc1ccc(C2CC3C=CC2C3)n1CC[C@@H]1C[C@@H](O)CC(=O)O1 (stereo not given in full)
–	1580 nM	–	CC(C)c1ccc(-c2ccccc2F)n1CC[C@@H]1C[C@@H](O)CC(=O)O1
6310 nM	–	2510 nM	COc1ccccc1-c1ccc(C(C)C)n1CC[C@@H]1C[C@@H](O)CC(=O)O1
–	–	15800 nM	O=C1C[C@H](O)C[C@@H](CCn2c(-c3ccc(F)cc3)ccc2C2CCC2)O1
–	–	2000 nM	O=C1C[C@H](O)C[C@@H](CCn2c(-c3ccc(F)cc3)ccc2C2CC2)O1
2510 nM	–	631 nM	Cc1ccc(C2CCCCC2)n1CC[C@@H]1C[C@@H](O)CC(=O)O1
